Laboratory results reported in ChEMBL document CHEMBL4145530, “Design, synthesis and pharmacological evaluation of N-benzyl-piperidinyl-aryl-acylhydrazone derivatives as donepezil hybrids: Discovery of novel multi-target anti-alzheimer prototype drug candidates” (Eur J Med Chem, 2018).
The source made the active and inactive calls.

Key:
[1] = test system: Mus musculus; assay: (§1) Anti-inflammatory activity in C57Bl/6 mouse model of amyloid beta (1 to 42) oligomer-induced neuroinflammation assessed as inhibition of neurodegeneration in CA1 region of ipsilateral hippocampus at 100 mg/kg, ip pretreated for 1.5 hrs followed by amyloid beta (1 to 42) oligomer addition and measured after 7 days by Fluoro-Jade C staining based fluorescence microscopic assay; assay type: functional, organism-based
Method in brief: (§2)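 C57Bl/6 male mice were dosed i.p. at 100 mg/kg 1.5 h before stereotactic right intrahippocampal Aβ1-42 oligomer injection (400 pmol/0.5 µL), with PBS as control. After 7 days, hippocampal sections were stained with Fluoro-Jade C (0.0001%) after NaOH/ethanol and permanganate steps. Five CA1 images per hippocampus were imaged under fluorescence and pixel intensity quantified, n=10.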

[2] = test system: SH-SY5Y; assay: Neuroprotection in human SH-SY5Y cells assessed as inhibition of amyloid beta (1 to 42) oligomer-induced early neurotoxic event by measuring decrease in MTT formazan exocytosis at 10 uM after 4 hrs by microscopic method; assay type: functional, cell-based
Method in brief: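 SH-SY5Y cells (3×10^4/well) were grown 24 h, then co-treated with compound and Aβ1-42 oligomers (10 µM) for 4 h at 37 °C. Medium was replaced by MTT in PBS for 2 h. Needle-like exocytosed formazan crystals on the cell surface were assessed by light microscopy. Three independent experiments.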

[3] = test system: Mus musculus; assay: Antinociceptive activity in carrageenan-induced Swiss mouse model of mechanical hyperalgesia assessed as mechanical hyperalgesic index pretreated orally for 1 hr followed by carrageenan challenge by Von Frey filament assay; assay type: functional
Method in brief: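 Swiss mice were placed in wire-screen acrylic boxes 60 min before testing. Vehicle, compound or indomethacin was given orally 1 h before intraplantar carrageenan. Mechanical threshold was found by the von Frey up-and-down method, with at least 6 trials at 10 s intervals, raising filament mass until paw withdrawal. Results are given as threshold in grams; n=8.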

[4] = test system: Mus musculus; assay: Antinociceptive activity in formalin-induced Swiss mouse model of hyperalgesia assessed as time spent licking the injected paw in early phase at 100 mM/kg, po pretreated for 1 hr followed by formalin injection and measured up to 5 mins (reference value: 74 +/- 7.7 secs); assay type: functional
[5] = test system: Mus musculus; assay: Inhibition of serum COX2 level in Swiss mouse model of carragenan-induced paw edema at 100 mM/kg, po pretreated for 1 hr followed by carrageenan treatment measured after 3 hrs by ELISA; assay type: functional
Method in brief: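 Swiss mice (n=8) received compound (100 mM/kg) or vehicle orally 1 h before intraplantar carrageenan; indomethacin was the positive control. Three hours later, blood was drawn from the heart under chloral hydrate anaesthesia and serum was collected. COX-1 and COX-2 protein was measured by sandwich ELISA read at 450 nm and expressed as percent COX level.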

[6] = test system: THP-1; assay: Anti-inflammatory activity in human THP1 cells assessed as inhibition of LPS-induced IL-1beta production at 10 uM after 24 hrs by ELISA relative to control; assay type: functional; conditions: THP-1, 24 h
Method in brief: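 Human monocytic THP-1 cells (5×10^5 cells/mL) were given LPS 1 µg/mL with or without compound at 10 µM for 24 h. Cells were spun out at 500 × g and the medium kept at −80 °C. Secreted IL-1β and TNFα were measured with high-sensitivity ELISA. Three independent experiments.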

[7] = target: Acetylcholinesterase (Electrophorus electricus) (UniProt O42275); assay: (§3) Inhibition of electric eel AChE using acetylthiocholine iodide as substrate preincubated for 10 mins followed by substrate addition by Ellman's method
[8] = target: T1, Acetylcholinesterase (Electrophorus electricus, UniProt O42275); assay: as §3
[9] = test system: Mus musculus; assay: Anti-inflammatory activity in po dosed Swiss mouse assessed as reduction in carrageenan-induced paw edema pretreated for 1 hr followed by carrageenan injection and measured after 1 to 5 hrs by plethysmometric method; assay type: functional; conditions: read-out: ID50 (the source's name)
Method in brief: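 Male Swiss mice (22–28 g) were fasted overnight and dosed orally with vehicle (2% DMSO in sterile saline), compound or indomethacin 1 h before intraplantar carrageenan. Groups (n=10) were matched on basal paw volume. Right hind paw volume was read by plethysmometer at 1, 3 and 5 h and expressed as change from basal.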

[10] = target: T1, Acetylcholinesterase; assay: Non-competitive inhibition of electric eel AChE using acetylthiocholine iodide as substrate preincubated for 10 mins followed by substrate addition by Ellman's method
Method in brief: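 Substrate-competition kinetics with E. electricus AChE by Ellman's method: 10 min enzyme–DTNB–compound preincubation in 0.1 M phosphate, pH 7.4, then acetylthiocholine; A412 was read every 12 s for 5 min at rt. Three independent data sets, each in triplicate, were averaged and fitted to a simple noncompetitive model. That model was compared with mixed linear inhibition by AICc probability ratio.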

[11] = target: T2, Prostaglandin G/H synthase 1 (Ovis aries) (UniProt P05979); assay: Inhibition of ovine COX1 at 10 uM using arachidonic acid as substrate preincubated for 120 mins followed by substrate addition measured for 5 secs by chemiluminescence assay relative to control
T2 sequence (whole entry): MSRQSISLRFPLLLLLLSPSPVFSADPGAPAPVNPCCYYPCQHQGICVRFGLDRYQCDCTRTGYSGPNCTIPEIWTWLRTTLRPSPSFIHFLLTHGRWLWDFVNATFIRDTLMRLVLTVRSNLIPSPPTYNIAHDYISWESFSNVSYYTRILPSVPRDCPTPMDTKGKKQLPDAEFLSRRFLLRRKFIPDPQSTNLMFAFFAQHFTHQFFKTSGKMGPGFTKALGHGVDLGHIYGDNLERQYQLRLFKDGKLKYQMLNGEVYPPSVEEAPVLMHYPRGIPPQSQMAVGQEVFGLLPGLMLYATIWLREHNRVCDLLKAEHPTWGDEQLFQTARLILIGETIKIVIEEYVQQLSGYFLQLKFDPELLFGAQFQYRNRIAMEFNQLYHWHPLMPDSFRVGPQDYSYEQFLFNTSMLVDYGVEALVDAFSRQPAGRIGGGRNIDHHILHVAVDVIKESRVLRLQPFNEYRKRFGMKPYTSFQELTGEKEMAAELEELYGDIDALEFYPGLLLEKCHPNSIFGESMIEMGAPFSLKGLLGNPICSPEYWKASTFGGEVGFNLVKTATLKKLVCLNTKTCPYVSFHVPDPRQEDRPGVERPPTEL
Method in brief: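 COX-1 or COX-2 with heme was preincubated 120 min with compound (10 µM) in assay buffer. Arachidonic acid and a chemiluminescent substrate were then added at room temperature and peroxidative activity was read for 5 s; ibuprofen was the reference. Selectivity index was taken as the ratio of maximum COX-2 inhibition to COX-1 inhibition. Two independent experiments.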

[12] = test system: Mus musculus; assay: as §1, with “Toxicity” for “Anti-inflammatory activity”, “induction” for “inhibition”; assay type: organism-based; conditions: in vivo, 168 h; method in brief: as §2

T1 sequence (O42275 whole entry): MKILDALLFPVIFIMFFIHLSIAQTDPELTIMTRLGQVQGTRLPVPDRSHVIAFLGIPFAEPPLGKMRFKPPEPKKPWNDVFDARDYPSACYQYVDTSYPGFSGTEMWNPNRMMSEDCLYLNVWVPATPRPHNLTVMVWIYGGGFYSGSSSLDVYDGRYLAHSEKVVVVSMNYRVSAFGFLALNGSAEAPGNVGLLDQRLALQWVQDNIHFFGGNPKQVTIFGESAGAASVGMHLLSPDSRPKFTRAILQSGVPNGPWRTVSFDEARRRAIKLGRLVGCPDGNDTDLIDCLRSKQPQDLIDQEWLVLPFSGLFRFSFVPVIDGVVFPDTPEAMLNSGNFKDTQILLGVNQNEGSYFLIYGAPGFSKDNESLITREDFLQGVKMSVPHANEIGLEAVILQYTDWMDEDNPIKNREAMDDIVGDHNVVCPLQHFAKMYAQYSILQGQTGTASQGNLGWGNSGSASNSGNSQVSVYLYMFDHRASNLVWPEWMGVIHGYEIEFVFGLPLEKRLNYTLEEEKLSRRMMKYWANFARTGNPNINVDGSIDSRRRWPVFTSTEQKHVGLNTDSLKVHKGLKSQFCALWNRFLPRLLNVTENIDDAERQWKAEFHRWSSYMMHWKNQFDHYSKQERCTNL
Sequence of Acetylcholinesterase (Electrophorus electricus) (O42275 24-633 limits assumed): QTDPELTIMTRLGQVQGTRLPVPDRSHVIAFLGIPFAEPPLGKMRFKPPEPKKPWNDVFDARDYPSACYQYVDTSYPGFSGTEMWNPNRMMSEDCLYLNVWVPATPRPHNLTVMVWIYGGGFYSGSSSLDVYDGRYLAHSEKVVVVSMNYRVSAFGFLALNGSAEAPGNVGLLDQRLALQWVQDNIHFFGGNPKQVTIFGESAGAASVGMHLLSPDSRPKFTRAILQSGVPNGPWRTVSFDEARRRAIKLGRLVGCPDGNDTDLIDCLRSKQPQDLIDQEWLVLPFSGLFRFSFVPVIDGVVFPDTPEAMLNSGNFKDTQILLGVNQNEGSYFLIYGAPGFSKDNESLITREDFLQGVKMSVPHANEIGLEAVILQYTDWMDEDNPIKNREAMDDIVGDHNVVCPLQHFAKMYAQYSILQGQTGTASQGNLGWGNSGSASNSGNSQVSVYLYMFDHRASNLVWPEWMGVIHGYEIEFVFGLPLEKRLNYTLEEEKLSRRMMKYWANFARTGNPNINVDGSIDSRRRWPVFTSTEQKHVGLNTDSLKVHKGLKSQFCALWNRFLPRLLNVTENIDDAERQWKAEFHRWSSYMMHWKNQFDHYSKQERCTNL

O=C(N/N=C/c1ccc(Cl)cc1)c1ccc(CN2CCCC(O)C2)cc1 (configuration not stated)
inhibition [1]: Active | inhibition [2]: Active | Activity_index [3]: 168.3 | Time [4]: 14 s | inhibition (INH) [5]: 42% | inhibition at 10 µM [6]: 29% | inhibition [7]: Dose-dependent effect | IC50 [8]: 25.4 µM | ED50 [9]: 8.76 µmol/kg | Ki [10]: 7.76 µM | inhibition [11]: 51%

O=C(N/N=C/c1ccc(F)cc1)c1ccc(CN2CCCC(O)C2)cc1 (configuration not stated)
inhibition [1]: inactive | Activity_index [3]: 178.9 | Activity [12]: Toxic | Time [4]: 18.86 s | inhibition (INH) [5]: 25% | inhibition at 10 µM [6]: 31% | inhibition [7]: Dose-dependent effect | IC50 [8]: 8.65 µM | ED50 [9]: 4.66 µmol/kg | Ki [10]: 13.4 µM | inhibition [11]: 64%
